The test system of one data set is Escherichia coli. Briefly: Antibacterial activity against Escherichia coli after 18 hrs. The class given is functional. The method in brief: (§1)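 Broth microdilution in non-cation-adjusted MHB. Overnight 37 °C cultures adjusted to OD 0.1, then diluted 1:100. Two-fold compound dilutions were prepared in the plate before inoculation, with growth and sterility controls. Plates were incubated 18 h at 37 °C and read at OD600. MIC was the lowest concentration with no growth, from three concordant experiments each with three internal replicates.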

Data set [1] concerns Pseudomonas aeruginosa. Briefly: Antibacterial activity against Pseudomonas aeruginosa after 18 hrs. The data set is classed as functional. The method in brief: as §1
Data set [2] concerns Staphylococcus aureus. Briefly: Antibacterial activity against Staphylococcus aureus after 18 hrs. The class given is functional. The method in brief:
as §1

Data set [3] is described as follows: Solubility of the compound in water. The class given is physicochemical. The following applies: buffer.
The test system of data set [4] is Pseudomonas aeruginosa. Briefly: Antibacterial activity against Pseudomonas aeruginosa assessed as induction of total membrane lysis at 4 times MIC after 1 hr by uranyl acetate/lead citrate staining-based transmission electron microscopic method. The class given is functional. The method in brief:
(§2)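 Overnight cultures in non-cation-adjusted MHB were diluted to OD 0.4. 1 mL aliquots were incubated 1 h at 37 °C with compound at 4 x MIC or without compound (control). Cells were washed in Tris buffer (pH 7.4) and fixed in 4% glutaraldehyde for 2 h at room temperature. They were post-fixed in 1% osmium tetroxide, ethanol/acetone dehydrated, epoxy embedded (60 °C, 48 h), ultrathin sectioned and imaged by TEM.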

Data set [5] has as its system Staphylococcus aureus. Briefly: Antibacterial activity against Staphylococcus aureus assessed as induction of cell membrane rupture at 4 times MIC after 1 hr by uranyl acetate/lead citrate staining-based transmission electron microscopic method. The class given is functional. The method in brief: as §2
Data set [6] deals with Staphylococcus aureus. Briefly: Antibacterial activity against Staphylococcus aureus assessed as induction of cell wall rupture at 4 times MIC after 1 hr by uranyl acetate/lead citrate staining-based transmission electron microscopic method. The class given is functional. The method in brief: as §2
Data set [7] deals with Staphylococcus aureus. Briefly: Antibacterial activity against Staphylococcus aureus assessed as decrease in intracellular density at 4 times MIC after 1 hr by uranyl acetate/lead citrate staining-based transmission electron microscopic method. The class given is functional, cell-based. In outline: as §2
Data set [8] concerns Pseudomonas aeruginosa. Briefly: Antibacterial activity against Pseudomonas aeruginosa assessed as induction of cell blebbing at 4 times MIC after 1 hr by uranyl acetate/lead citrate staining-based transmission electron microscopic method. The class given is functional. The method in brief:
as §2

For data set [9], the system named is Candida albicans. Briefly: Antifungal activity against Candida albicans after 48 hrs. The data set is classed as functional. In outline:
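A single C. albicans colony was taken into RPMI, adjusted to OD 0.1 and diluted 1:100. Two-fold compound dilutions were set up as for the bacterial microdilution and incubated 48 h. MIC was scored visually from colonies on the well bottoms as the lowest concentration with no growth, from three concordant experiments each with three internal replicates.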

In data set [10] the test system is Candida albicans. Briefly: Antifungal activity against Candida albicans after 48 hrs in presence of 0.39 uM amphotericin B. The data set is classed as functional. In outline: (§3)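 C. albicans in RPMI (OD 0.1, diluted 1:100) was tested by two-fold compound dilution with 48 h incubation. The medium was supplemented with amphotericin B at 0.78 or 1.56 µM, giving a final 0.39 or 0.78 µM per well. MIC was read visually as no colony growth, from three concordant experiments each with three internal replicates.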

Data set [11] deals with Candida albicans. Briefly: Antifungal activity against Candida albicans after 48 hrs in presence of 0.78 uM amphotericin B. The class given is functional. The method in brief:
as §3

Data set [12] deals with Pseudomonas aeruginosa. Briefly: Antibacterial activity against Pseudomonas aeruginosa assessed as induction of cell membrane rupture at 4 times MIC after 1 hr by uranyl acetate/lead citrate staining-based transmission electron microscopic method. The class given is functional. The method in brief:
as §2

In brackets after ≈: the same amount, converted by molar mass. Activity calls are given as the source filed them. The calls are words filed in the database; no cut-off is given here. Square brackets hold non-standard residues; d marks the D form. Peptide text beside a SMILES is read from it. Orn = NCCC[C@H](N)C(=O)O; 2Abz = Nc1ccccc1C(=O)O

Usually MIC stands for the lowest concentration found to suppress growth.

As to `CC(C)C[C@@H]1NC(=O)[C@H](CCCN)NC(=O)[C@H](C(C)C)NC(=O)[C@H](Cc2ccc(O)cc2)NC(=O)[C@H](CCC(N)=O)NC(=O)[C@H](CC(N)=O)NC(=O)[C@@H](Cc2ccccc2)NC(=O)[C@H](Cc2ccccc2)NC(=O)c2ccccc2NC(=O)[C@@H](Cc2ccccc2)NC1=O` (cyclo([2Abz]F[dF]NQYV[Orn]L[dF])), the MIC in the data set with Escherichia coli came out at 50 µM (≈ 64.6 µg/mL); against Pseudomonas aeruginosa [1] it was 100 µM (≈ 129 µg/mL); in the data set on Staphylococcus aureus [2] it was 6.25 µM (≈ 8.08 µg/mL). The solubility result in data set [3] is “Insoluble”.
Take `CC(C)C[C@@H]1NC(=O)[C@H](CCCN)NC(=O)[C@H](C(C)C)NC(=O)[C@H](Cc2ccc(O)cc2)NC(=O)[C@H](CCCCN)NC(=O)[C@H](CC(N)=O)NC(=O)[C@@H](Cc2ccccc2)NC(=O)[C@H](Cc2ccccc2)NC(=O)c2ccccc2NC(=O)[C@@H](Cc2ccccc2)NC1=O` (cyclo([2Abz]F[dF]NKYV[Orn]L[dF])): the result in the data set with Pseudomonas aeruginosa [4], in the data set on Staphylococcus aureus [5], in the data set on Staphylococcus aureus [6], in the data set with Staphylococcus aureus [7] and in the data set on Pseudomonas aeruginosa [8] was Active. The MIC came to 12.5 µM (≈ 16.2 µg/mL) in the data set on Escherichia coli; 25 µM (≈ 32.3 µg/mL) in the data set on Pseudomonas aeruginosa [1]; 1.56 µM (≈ 2.02 µg/mL) against Staphylococcus aureus [2]; 12.5 µM (≈ 16.2 µg/mL) in the data set on Candida albicans [9]; 0.78 µM with Candida albicans [10]; 0.39 µM in the data set with Candida albicans [11].
As to `CC(C)C[C@@H]1NC(=O)[C@H](CCCN)NC(=O)[C@H](C(C)C)NC(=O)[C@H](Cc2ccc(O)cc2)NC(=O)[C@H](CCC(N)=O)NC(=O)[C@H](CC(N)=O)NC(=O)[C@@H](Cc2ccccc2)NC(=O)[C@H](Cc2ccccc2)NC(=O)[C@@H]2CCCN2C(=O)[C@@H](Cc2ccccc2)NC1=O` [TYROCIDINE A] (cyclo(F[dF]NQYV[Orn]L[dF]P)), the MIC is 25 µM (≈ 31.8 µg/mL) against Escherichia coli; 100 µM (≈ 127 µg/mL) against Pseudomonas aeruginosa [1]; 1.56 µM (≈ 1.98 µg/mL) in the data set on Staphylococcus aureus [2]; 3.12 µM (≈ 3.97 µg/mL) against Candida albicans [9]; 0.78 µM in the data set on Candida albicans [10]; 0.39 µM in the data set on Candida albicans [11]. Moreover, the result in the data set on Staphylococcus aureus [5], in the data set with Staphylococcus aureus [6] and with Staphylococcus aureus [7] was Active. The result in the data set with Pseudomonas aeruginosa [12] was inactive.
For `C[C@@H]1[C@H](O)[C@@H](C)/C=C/C=C/C=C/C=C/C=C/C=C/C=C/[C@H](O[C@@H]2O[C@H](C)[C@@H](O)[C@H](N)[C@@H]2O)C[C@@H]2O[C@](O)(C[C@@H](O)C[C@@H](O)[C@H](O)CC[C@@H](O)C[C@@H](O)CC(=O)O[C@H]1C)C[C@H](O)[C@H]2C(=O)O` [AMPHOTERICIN B], in the data set with Candida albicans [9], it took 1.56 µM (≈ 1.44 µg/mL) to inhibit growth (MIC).

Source of the values: ChEMBL document CHEMBL4028899, “Tyrocidine A Analogues Bearing the Planar d-Phe-2-Abz Turn Motif: How Conformation Impacts Bioactivity” (J Med Chem, 2017).
